For test [1], the target named is Histone deacetylase. Format: cell-based, Homo sapiens. The conditions noted are these: hela.
Test [2] has as its system A549. As to the kind of experiment: Antiproliferative activity against human A549 cells assessed as cell growth inhibition after 48 hrs by sulforhodamine B assay. Format: functional. The method in brief: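 Cells seeded at 5000/well overnight; baseline plate fixed with 10% TCA at time of compound addition (T0). Treated with DMSO or graded doses for 48 h, fixed with 10% TCA, stained with 0.4% (w/v) SRB in 1% acetic acid, washed with 1% acetic acid, dye solubilised in 10 mM Trizma base, absorbance at 515 nm. GI50 from T0-corrected growth; at least three independent experiments, SD reported.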
A general note: In SRB staining, fixed cells bind dye roughly in proportion to their protein.

Test [3] relates to HCT-116. As to the kind of experiment: cells. The conditions noted are these: Homo sapiens, HCT-116, 48 h. The test is classed as functional.
For test [4], the target named is Heat shock protein HSP 90-alpha (Homo sapiens, UniProt P07900). As to the kind of experiment: Inhibition of FITC-geldanamycin binding to recombinant human full-length C-terminal His-tagged HSP90alpha expressed in Escherichia coli after 3 hrs by fluorescence polarization assay. A general note: Polarisation of emitted light reports the rotation of a fluorescent probe.

The test system of test [5] is NCI-H1975. As to the kind of experiment: cells. The test is classed as functional. The conditions noted are these: Homo sapiens, NCI-H1975, 48 h.
Test [6] addresses Histone deacetylase 1 (Homo sapiens, UniProt Q13547). Nature of the test: Inhibition of HDAC1 (unknown origin).
Test [7] can be described thus: cells. The test is classed as ADME, cell-based. The conditions noted are these: Homo sapiens, SC9.
The species entered for test [8] is Homo sapiens. As to the kind of experiment: Selectivity ratio of IC50 for HDAC1 (unknown origin) to IC50 for HDAC6 (unknown origin).

Consider 14 compounds from ChEMBL document CHEMBL4373735, “N-alkyl-hydroxybenzoyl anilide hydroxamates as dual inhibitors of HDAC and HSP90, downregulating IFN-γ induced PD-L1 expression” (Eur J Med Chem, 2020).

Sequence of Histone deacetylase 1 (Q13547 whole entry): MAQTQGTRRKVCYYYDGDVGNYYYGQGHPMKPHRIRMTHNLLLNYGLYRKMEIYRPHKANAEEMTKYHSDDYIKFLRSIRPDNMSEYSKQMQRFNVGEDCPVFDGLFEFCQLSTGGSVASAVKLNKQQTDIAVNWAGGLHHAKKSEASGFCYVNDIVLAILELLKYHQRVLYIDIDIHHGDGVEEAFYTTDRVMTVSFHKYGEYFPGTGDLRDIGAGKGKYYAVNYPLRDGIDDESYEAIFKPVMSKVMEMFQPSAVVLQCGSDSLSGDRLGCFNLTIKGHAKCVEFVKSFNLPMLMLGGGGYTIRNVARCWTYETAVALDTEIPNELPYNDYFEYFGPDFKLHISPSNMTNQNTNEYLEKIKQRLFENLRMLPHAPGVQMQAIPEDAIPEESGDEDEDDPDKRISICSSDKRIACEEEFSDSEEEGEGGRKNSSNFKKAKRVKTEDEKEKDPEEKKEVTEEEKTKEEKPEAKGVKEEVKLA

Consider `CCN(C(=O)c1cc(C(C)C)c(O)cc1O)c1ccc(NC(=O)CCCCCCC(=O)NO)cc1`, for which the IC50 in test [1] is 462 nM; in test [4] it was 186 nM. Also, the GI50 in test [2] (Homo sapiens, A549, 48 h) turned out to be 5630 nM; in test [3] it was 3560 nM; in test [5], 1380 nM.

On to `O=C(CCCCCCC(=O)Nc1ccccc1)NO` [VORINOSTAT], for which, in test [2], the GI50 stood at 1020 nM. The IC50 in test [4] was more than 500 nM.

With `CC(C)c1cc(C(=O)N(C)c2ccc(NC(=O)CCCCCC(=O)NO)cc2)c(O)cc1O`, the IC50 in test [1] stood at 391 nM; in test [4], 169 nM. Besides, the GI50 in test [2] (Homo sapiens, A549, 48 h) amounted to 2830 nM; in test [3] it was 3780 nM; in test [5], 690 nM.

Take `CC(C)c1cc(C(=O)N(C)c2cccc(NC(=O)CCCCCCC(=O)NO)c2)c(O)cc1O`: the IC50 in test [1] was determined as 211 nM; in test [4], 302 nM. For the same compound, the GI50 in test [2] (Homo sapiens, A549, 48 h) came out at 2300 nM; in test [3], 1170 nM; in test [5], 1660 nM.

For the compound `CCN(C(=O)c1cc(C(C)C)c(O)cc1O)c1cccc(NC(=O)CCCCCCC(=O)NO)c1`, the IC50 worked out at 126 nM in test [1] and 146 nM in test [4]. Moreover, the GI50 in test [2] (Homo sapiens, A549, 48 h) amounted to 1590 nM; in test [3], 1120 nM; in test [5] it was 940 nM.

Turning to `O=C(CCCCC[C@@H](NC(=O)c1ccccc1)C(=O)Nc1ccccc1)NO`, the IC50 in test [6] amounted to 12.1 nM; in test [7], 73 nM.

Consider `C=CCNC1=C2C[C@@H](C)C[C@H](OC)[C@H](O)[C@@H](C)/C=C(\C)[C@H](OC(N)=O)[C@@H](OC)/C=C\C=C(/C)C(=O)NC(=CC1=O)C2=O` (stereo in doubt) [TANESPIMYCIN], for which the IC50 in test [1] was more than 1000 nM. Moreover, the GI50 in test [2] (Homo sapiens, A549, 48 h) was determined as 7.5 nM; in test [3], 340 nM; in test [5], 160 nM.

As to `CC(C)c1cc(C(=O)N(c2ccc(NC(=O)CCCCCCC(=O)NO)cc2)C(C)C)c(O)cc1O`, the IC50 in test [1] and in test [4] was more than 1000 nM each time. Moreover, the GI50 in test [2] (Homo sapiens, A549, 48 h) is more than 10000 nM; in test [3], more than 10000 nM; in test [5], more than 10000 nM.

As for `O=C(CCCCC[C@@H](NC(=O)c1ccccc1)C(=O)Nc1ccc2ncccc2c1)NO`, the IC50 in test [6] is 3.5 nM; in test [7] it was 90 nM.

Consider `CC(C)c1cc(C(=O)N(C)c2ccc(NC(=O)CCCCCCCCC(=O)NO)cc2)c(O)cc1O`, for which the IC50 in test [1] was found to be 672 nM. For the same compound, the 50% growth inhibitory concentration (GI50) stood at 1080 nM in test [2] (Homo sapiens, A549, 48 h); 590 nM in test [3]; 210 nM in test [5].

For the compound `CC(C)c1cc(C(=O)Nc2cccc(NC(=O)CCCCCCC(=O)NO)c2)c(O)cc1O`, the half-maximal inhibitory concentration (IC50) is 106 nM in test [1] and more than 1000 nM in test [4]. The GI50 in test [2] (Homo sapiens, A549, 48 h) is more than 10000 nM; in test [3] it was 6230 nM; in test [5] it was more than 10000 nM.

Turning to `CC(C)c1cc(C(=O)Nc2ccc(NC(=O)CCCCCCC(=O)NO)cc2)c(O)cc1O`, the IC50 in test [1] was 415 nM; in test [4], more than 1000 nM. Further, the GI50 in test [2] (Homo sapiens, A549, 48 h) is more than 10000 nM; in test [3], 5430 nM; in test [5], more than 10000 nM.

As for `CC(C)c1cc(C(=O)Nc2ccccc2NC(=O)CCCCCCC(=O)NO)c(O)cc1O`, the IC50 in test [1] and in test [4] was more than 1000 nM in each case. Also, the GI50 in test [2] (Homo sapiens, A549, 48 h) is more than 10000 nM; in test [3] it was 4920 nM; in test [5], more than 10000 nM.

Take `O=C(CCCCCCC(=O)Nc1ccc(-c2cn(Cc3ccc(F)cc3)nn2)cc1)NO`: the Ratio IC50 in test [8] was 51.

A word on the IC50: it is the concentration that inhibits the measured activity by half. In general, GI50 refers to the concentration at which growth is held to half of that of the control.
